Our source for the Change values is ChEMBL document CHEMBL1145774, “Synthesis and biological effects of novel 2-amino-3-naphthoylthiophenes as allosteric enhancers of the A1 adenosine receptor” (J Med Chem, 2003).

Common to all, as to assay type: functional, cell-based
Assay [1] deals with T1, Adenosine receptor A1 (Homo sapiens) (UniProt P30542).
T1 sequence (whole entry): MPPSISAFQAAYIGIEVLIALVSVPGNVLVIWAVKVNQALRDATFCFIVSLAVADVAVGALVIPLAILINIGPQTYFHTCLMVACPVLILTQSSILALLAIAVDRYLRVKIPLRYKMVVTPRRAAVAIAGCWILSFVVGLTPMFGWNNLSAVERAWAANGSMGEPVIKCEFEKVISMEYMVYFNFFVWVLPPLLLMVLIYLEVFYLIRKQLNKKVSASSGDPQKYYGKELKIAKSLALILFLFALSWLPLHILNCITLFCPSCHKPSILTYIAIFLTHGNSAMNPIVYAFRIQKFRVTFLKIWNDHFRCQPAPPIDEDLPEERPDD
In words: Percent change in cAMP content of CHO (Chinese hamster ovary) cells expressing human Adenosine A1 receptor at 0.1 uM. The gist of the method:
(§1)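 CHO cells stably expressing human A1 receptor (~8000 fmol/mg protein) were grown in Ham's F-12 with 10% FBS and G-418 for 48 h to confluence. HCl (50 mM final) stopped the reaction, and cAMP was measured by radioimmunoassay. Values are % change versus no-compound control, mean ± SEM of six experiments.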

Assay [2] concerns the target T1, Adenosine receptor A1 (Homo sapiens). Nature of the assay: Percent change in cAMP content of CHO (Chinese hamster ovary) cells expressing human Adenosine A1 receptor at 10 uM. An outline of the steps: as §1
The target is the same in assay [3]. Nature of the assay: Percent change in cAMP content of CHO (Chinese hamster ovary) cells expressing human Adenosine A1 receptor at 0.01 uM. An outline of the steps:
as §1

Assay [4] shares this target. Nature of the assay: Percent change in cAMP content of CHO (Chinese hamster ovary) cells expressing human Adenosine A1 receptor at 1 uM. An outline of the steps:
as §1

Structures are written as SMILES.

Take `Cc1cc(C(=O)c2c(N)sc3c2CCCC3)cc2ccc(Cl)cc12`: the Change was 1% in assay [1], -13% in assay [2], -0% in assay [3] and -11% in assay [4].

For the compound `Cc1sc(N)c(C(=O)c2ccc(Cl)c3ccccc23)c1C`, the Change is -18% in assay [1], -56% in assay [2], 12% in assay [3] and -47% in assay [4].

With `Nc1sc2c(c1C(=O)c1ccc3ccccc3c1)CCN(Cc1ccccc1Cl)C2`, the Change in assay [1] is -20%; in assay [2] it was -17%; in assay [3], -10%; in assay [4], -10%.

In the case of `Nc1sc2c(c1C(=O)c1ccc3ccccc3c1)CCC(Cc1ccccc1)C2` (stereo not given), the Change in assay [1] is 10%; in assay [2], 28%; in assay [3] it was 7%; in assay [4] it was -9%.

Regarding `Nc1sc2c(c1C(=O)c1cccc3ccccc13)CCN(Cc1ccccc1)C2`, the Change in assay [1] was -7%; in assay [2] it was 19%; in assay [3], -21%; in assay [4], -25%.

`Nc1sc2c(c1C(=O)c1ccc3ccccc3c1)CCN(Cc1cccc(Cl)c1)C2`: the Change in assay [1] is -12%; in assay [2] it was -3%; in assay [3], 9%; in assay [4], 7%.

Consider `COc1ccc(C(=O)c2c(N)sc3c2CCCC3)c2ccccc12`, for which the Change is 5% in assay [1], -17% in assay [2], 5% in assay [3] and -3% in assay [4].

On to `Cc1sc(N)c(C(=O)c2ccc3c(c2)Cc2ccccc2-3)c1C`, for which the Change in assay [1] was -17%; in assay [2] it was -19%; in assay [3] it was -4%; in assay [4], -10%.

In the case of `Nc1sc2c(c1C(=O)c1cccc3ccccc13)CCC(Cc1ccccc1)C2` (stereo not given), the Change in assay [1] is -7%; in assay [2], -21%; in assay [3], -8%; in assay [4], -14%.

On to `Nc1sc2c(c1C(=O)c1ccc3ccccc3c1)CCN(Cc1cccnc1)C2`, for which the Change in assay [1] is -12%; in assay [2], 56%; in assay [3], -8%; in assay [4], 41%.

In the case of `Cc1cc(C(=O)c2c(N)sc3c2CCC3)cc2ccc(Cl)cc12`, the Change in assay [1] was -14%; in assay [2], -17%; in assay [3] it was 4%; in assay [4], -6%.

Take `Cc1cc(C(=O)c2c(N)sc3c2CCN(Cc2ccccc2)C3)cc2ccccc12`: the Change in assay [1] was 2%; in assay [2], -16%; in assay [3] it was -0%; in assay [4], -0%.

With `Cc1cc(C(=O)c2c(N)sc3c2CCN(Cc2ccccc2)C3)cc2ccc(Cl)cc12`, the Change in assay [1] is 1%; in assay [2] it was -9%; in assay [3], -1%; in assay [4] it was -5%.

For `Cc1sc(N)c(C(=O)c2ccc(C)c3ccccc23)c1C`, the Change was -8% in assay [1], -51% in assay [2], -5% in assay [3] and -32% in assay [4].

In the case of `Nc1sc2c(c1C(=O)c1ccc3ccccc3c1)CCN(Cc1ccc(F)cc1)C2`, the Change in assay [1] is -9%; in assay [2], -8%; in assay [3], -11%; in assay [4], -2%.

On to `Nc1sc2c(c1C(=O)c1ccc3c(c1)Cc1ccccc1-3)CCN(Cc1ccccc1)C2`, for which the Change in assay [1] is -7%; in assay [2] it was -1%; in assay [3], 4%; in assay [4], 8%.

For `COc1ccc(C2SCc3c(sc(N)c3C(=O)c3cccc4ccccc34)S2)cc1` (stereo not given), the Change amounted to 16% in assay [1], 6% in assay [2], 18% in assay [3] and 4% in assay [4].

Consider `Nc1sc2c(c1C(=O)c1ccc3ccccc3c1)CCC(c1ccccc1)C2` (stereo not given), for which the Change in assay [1] was 5%; in assay [2] it was 33%; in assay [3], -8%; in assay [4], 31%.

Regarding `Cc1sc(N)c(C(=O)c2cc(C)c3ccccc3c2)c1C`, the Change was -3% in assay [1], -22% in assay [2], 4% in assay [3] and -9% in assay [4].

As for `COc1ccc(C(=O)c2c(N)sc3c2CCN(Cc2ccccc2)C3)c2ccccc12`, the Change was 11% in assay [1], -12% in assay [2], -0% in assay [3] and 3% in assay [4].

Turning to `COc1ccc(C(=O)c2c(N)sc(C)c2C)c2ccccc12`, the Change in assay [1] was 3%; in assay [2] it was -38%; in assay [3], 9%; in assay [4], -5%.

For the compound `Nc1sc2c(c1C(=O)c1ccc3ccccc3c1)CCN(Cc1ccc(Cl)cc1)C2`, the Change in assay [1] was -8%; in assay [2], -6%; in assay [3] it was -6%; in assay [4], -21%.

On to `Nc1sc2c(c1C(=O)c1ccc(Br)c3ccccc13)CCN(Cc1ccccc1)C2`, for which the Change in assay [1] was -5%; in assay [2], -42%; in assay [3], 18%; in assay [4], -12%.

On to `Cc1sc(N)c(C(=O)c2ccc(Br)c3ccccc23)c1C`, for which the Change in assay [1] is -1%; in assay [2], -60%; in assay [3], -8%; in assay [4], -2%.

Consider `COc1ccc(CN2CCc3c(sc(N)c3C(=O)c3ccc4ccccc4c3)C2)c(OC)c1OC`, for which the Change in assay [1] is -1%; in assay [2], 5%; in assay [3], -3%; in assay [4] it was -10%.

For `Nc1sc2c(c1C(=O)c1ccc(I)c3ccccc13)CCN(Cc1ccccc1)C2`, the Change in assay [1] is 1%; in assay [2], -13%; in assay [3], -6%; in assay [4], -6%.

For `Cc1sc(N)c(C(=O)c2ccc(I)c3ccccc23)c1C`, the Change in assay [1] is -3%; in assay [2], -63%; in assay [3], -5%; in assay [4] it was -19%.

As for `Cc1ccc(C(=O)c2c(N)sc3c2CCC3)c2ccccc12`, the Change in assay [1] was 4%; in assay [2], -48%; in assay [3], 9%; in assay [4] it was -17%.

Consider `Nc1sc2c(c1C(=O)c1ccc3c(c1)Cc1ccccc1-3)CCCC2`, for which the Change in assay [1] was determined as 6%; in assay [2] it was 3%; in assay [3], 7%; in assay [4], 7%.

Take `Cc1ccc(C(=O)c2c(N)sc3c2CCCC3)c2ccccc12`: the Change in assay [1] was 13%; in assay [2], -45%; in assay [3], 17%; in assay [4] it was -21%.

As for `Nc1sc2c(c1C(=O)c1ccc(Cl)c3ccccc13)CCN(Cc1ccccc1)C2`, the Change was -1% in assay [1], -21% in assay [2], 3% in assay [3] and -7% in assay [4].

Turning to `Nc1sc2c(c1C(=O)c1ccc3ccccc3c1)CCN(Cc1ccc([N+](=O)[O-])cc1)C2`, the Change in assay [1] worked out at 12%; in assay [2], 26%; in assay [3], 8%; in assay [4], 26%.

For the compound `Cc1ccc(C(=O)c2c(N)sc3c2CCN(Cc2ccccc2)C3)c2ccccc12`, the Change in assay [1] is -7%; in assay [2], -34%; in assay [3] it was -0%; in assay [4], -13%.

`Cc1cc(C(=O)c2c(N)sc3c2CCCC3)cc2ccccc12`: the Change was -9% in assay [1], -20% in assay [2], -7% in assay [3] and -8% in assay [4].

As to `Nc1sc2c(c1C(=O)c1ccc3c(c1)Cc1ccccc1-3)CCC2`, the Change is -15% in assay [1], -9% in assay [2], -3% in assay [3] and -6% in assay [4].
